Experimental data collected from several papers.
Lines come from different studies, so protocols differ.
Read-out: DPPH scavenging

COc1cc(C(CC(N)=O)NCCc2ccc(O)c(O)c2)ccc1O (stereo not drawn)
IC50: 80.2 µg/mL

COc1ccc(-c2nc3ccccc3[nH]2)cc1OCc1ccccc1
IC50 (absorbance): 1.48 µM

Cc1cc(C(C)(C)C)c(O)c(C(C)(C)C)c1
IC50: 25.2 µg/mL

COC(=O)c1cc(O)c(O)c(O)c1
IC50 (absorbance): 35 µM

O=C1O[C@H]([C@@H](O)CO)C(O)=C1O
IC50: 4.8 µg/mL

O=C(Cc1c[nH]c2ccccc12)Nc1ccc(Br)cc1
IC50: 1.03 µM

COc1cc(-c2oc3cc(O)cc(O)c3c(=O)c2O[C@@H]2O[C@H](CO)[C@@H](O)[C@H](O)[C@H]2O)ccc1O
IC50 (absorbance): > 500 µM

COc1cc(C=CC(=O)CC(c2ccc([N+](=O)[O-])cc2)n2ccnc2)ccc1O (stereo not drawn)
IC50: 26.9 µg/mL

O=C(Cc1c[nH]c2ccccc12)Nc1cccc(F)c1
IC50: 1.53 µM

Clc1ccc2[nH]c(-c3cccc(OCc4ccccc4)c3)nc2c1
IC50 (absorbance): 1.82 µM

COc1cc(C(CC(=O)c2ccc(C)cc2)NCCc2ccc(O)c(O)c2)ccc1O (stereo not drawn)
IC50: 21.1 µg/mL

O=C(OC[C@H]1O[C@@H](OC(=O)c2cc(O)c(O)c(O)c2)[C@H](OC(=O)c2cc(O)c(O)c(O)c2)[C@@H](OC(=O)c2cc(O)c(O)c(O)c2)[C@@H]1O)c1cc(O)c(O)c(O)c1
IC50 (absorbance): 11.9 µM

Cc1c(C)c2c(c(C)c1O)CC[C@@](C)(CCC[C@H](C)CCC[C@H](C)CCCC(C)C)O2
IC50 (absorbance): 11.3 µg/mL

COc1ccc(NC(=O)Cc2c[nH]c3ccccc23)cc1
IC50: 1.04 µM

Cc1cc2nc(-c3ccccc3OCc3ccccc3)[nH]c2cc1C
IC50 (absorbance): 1.8 µM

COc1ccc(OC)c(NC(=O)Cc2c[nH]c3ccccc23)c1
IC50: 2 µM

O=c1oc2c(O)c(O)cc3c(=O)oc4c(O)c(O)cc1c4c23
IC50 (absorbance): 67.8 µM

Cc1cc(C(C)(C)C)c(O)c(C(C)(C)C)c1
IC50 (absorbance): 25.9 µg/mL

COc1cc(NC(=O)Cc2c[nH]c3ccccc23)ccc1C
IC50: 1.53 µM

COc1ccc(-c2nc3cc([N+](=O)[O-])ccc3[nH]2)cc1OCc1ccccc1
IC50 (absorbance): 2.57 µM

COc1cc(C(CC(=O)c2ccc(Br)cc2)NCCc2ccc(O)c(O)c2)ccc1O (stereo not drawn)
IC50: 15.2 µg/mL
